For orientation: Ki means the equilibrium dissociation constant of an inhibitor or competing ligand from its target. A lower Ki goes with tighter binding.

Three compounds from ChEMBL document CHEMBL1125113, “(S)-5-fluoro-8-hydroxy-2-(dipropylamino)tetralin: a putative 5-HT1A-receptor antagonist” (J Med Chem, 1990) can be followed below.

Test [1] concerns the target T1, Aromatic-L-amino-acid decarboxylase (Homo sapiens) (UniProt P20711).
T1 sequence (whole entry): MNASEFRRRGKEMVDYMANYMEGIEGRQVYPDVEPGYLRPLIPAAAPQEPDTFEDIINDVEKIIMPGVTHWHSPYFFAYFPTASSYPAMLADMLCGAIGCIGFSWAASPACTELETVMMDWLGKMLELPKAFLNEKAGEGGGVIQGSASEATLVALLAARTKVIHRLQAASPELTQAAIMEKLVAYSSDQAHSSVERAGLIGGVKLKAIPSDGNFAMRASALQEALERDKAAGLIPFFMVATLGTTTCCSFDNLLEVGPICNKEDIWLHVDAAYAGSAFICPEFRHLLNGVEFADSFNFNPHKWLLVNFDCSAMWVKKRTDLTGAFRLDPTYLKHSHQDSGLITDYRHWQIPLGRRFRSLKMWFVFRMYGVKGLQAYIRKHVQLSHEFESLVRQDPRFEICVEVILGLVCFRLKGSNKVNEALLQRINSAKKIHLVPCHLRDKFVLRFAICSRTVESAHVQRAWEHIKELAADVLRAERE
The experiment in a line: The effect on the accumulation of DOPA in rat brain(striatum), by subcutaneous administration at a dose of 0.32(umol/kg). The format is functional, organism-based. The note with it: target entry is the homologue from another species. A digest of the protocol:
(§1)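 Nonpretreated rats received the test drug sc 60 min before death. The decarboxylase inhibitor NSD 1015 (287 µmol/kg sc) was given 30 min before death. Brain 5-HTP and DOPA in limbic and striatal regions were measured by HPLC with electrochemical detection. Values are means ± SEM, with n = 9 controls and 5–7 per experimental group.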

Test [2] addresses T1, Aromatic-L-amino-acid decarboxylase (Homo sapiens). The experiment in a line: The effect on the accumulation of DOPA in rat brain(limbic), by subcutaneous administration at a dose of 0.32(umol/kg). The format is functional, organism-based. The note with it: target entry is the homologue from another species. A digest of the protocol:
as §1

Test [3] has as its system Rattus norvegicus. The test can be described thus: The effect on the accumulation of 5-HTP in rat brain(striatum), by subcutaneous administration at a dose of 0.32(umol/kg). Format: functional. In outline: as §1
The test system of test [4] is Rattus norvegicus. The test can be described thus: The effect on the accumulation of 5-HTP in rat brain(limbic), by subcutaneous administration at a dose of 0.32(umol/kg). Format: functional. In outline:
as §1

Test [5] concerns the target T1, Aromatic-L-amino-acid decarboxylase (Homo sapiens). The test can be described thus: The effect on the accumulation of DOPA in rat brain(striatum), by subcutaneous administration at a dose of 10(umol/kg). The format is functional, organism-based. The note with it: target entry is the homologue from another species. A digest of the protocol:
as §1

Test [6] deals with Rattus norvegicus. The test can be described thus: The effect on the accumulation of 5-HTP in rat brain(striatum), by subcutaneous administration at a dose of 10(umol/kg). Format: functional. In outline: as §1
Test [7] concerns the target T1, Aromatic-L-amino-acid decarboxylase (Homo sapiens). The experiment in a line: The effect on the accumulation of DOPA in rat brain(limbic), by subcutaneous administration at a dose of 10(umol/kg). The note with it: target entry is the homologue from another species. Format: functional, organism-based. A digest of the protocol: as §1
Test [8] concerns the target T2, 5-hydroxytryptamine receptor 1A (Rattus norvegicus, UniProt P19327).
T2 sequence (P19327 whole entry): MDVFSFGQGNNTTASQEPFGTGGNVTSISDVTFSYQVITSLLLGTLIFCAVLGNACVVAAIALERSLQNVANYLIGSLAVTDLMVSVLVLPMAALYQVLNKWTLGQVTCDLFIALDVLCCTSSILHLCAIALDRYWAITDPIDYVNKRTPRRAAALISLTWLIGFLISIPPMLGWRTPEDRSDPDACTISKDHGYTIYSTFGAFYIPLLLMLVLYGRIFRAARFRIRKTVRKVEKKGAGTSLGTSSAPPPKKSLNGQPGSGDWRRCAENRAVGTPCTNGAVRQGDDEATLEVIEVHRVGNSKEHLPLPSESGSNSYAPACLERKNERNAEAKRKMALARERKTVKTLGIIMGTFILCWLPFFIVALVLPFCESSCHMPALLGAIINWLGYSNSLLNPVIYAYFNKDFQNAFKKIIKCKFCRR
The test can be described thus: Binding affinity towards 5-hydroxytryptamine 1A receptor sites in cortical membranes using [3H]8-OH-DPAT as radioligand. The format is cell membranes.

Test [9] concerns Rattus norvegicus. The experiment in a line: The effect on the accumulation of 5-HTP in rat brain(limbic), by subcutaneous administration at a dose of 10(umol/kg). Format: functional. In outline: as §1
For test [10], the system named is Rattus norvegicus. The test can be described thus: The effect on the accumulation of 5-HTP in rat brain(striatum), by subcutaneous administration at a dose of 32(umol/kg). Format: functional. In outline:
as §1

The structures appear in SMILES notation. Bounds are passed on as bounds.

On to `CCCN(CCC)[C@@H]1CCc2cccc(O)c2C1`, for which the Potencymean in test [1] is 909 ng/g; in [2], 371 ng/g; with Rattus norvegicus [3], <53.3 ng/g; with Rattus norvegicus [4] it was <103 ng/g.

`CCCN(CCC)[C@@H]1CCc2c(F)ccc(O)c2C1`: the Potencymean in test [5] was 1190 ng/g; in the test with Rattus norvegicus [6] it was <59.7 ng/g; in test [7], 398 ng/g; in the test on Rattus norvegicus [9], <86.5 ng/g. Besides, the Ki in [8] worked out at 6.1 nM.

Take `CCCN(CCC)[C@H]1CCc2c(F)ccc(O)c2C1`: the Potencymean in [5] was < 682 ng/g; in test [7], 324 ng/g; in the test with Rattus norvegicus [10], 91.4 ng/g; with Rattus norvegicus [9], 152 ng/g. In [8], this compound gave a Ki of 52 nM.
